Series [1] has as its system Human immunodeficiency virus 1. As to the kind of experiment: Antiviral activity against wild type HIV1 3B infected in human MT4 cells assessed as protection against virus induced cytopathogenicity after 4 days by MTT assay. It is filed as functional, organism-based. Conditions: Human immunodeficiency virus 1, 3B, MT4, 96 h. The procedure, abridged:
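MT-4 cells (1×10^4/well) in RPMI with serial compound dilutions were infected with HIV-1 (100 CCID50; m.o.i. 0.01). After 4 days, viability was measured by MTT. EC50 is the concentration giving 50% protection from virus-induced cytopathogenicity. Compounds were prepared as 100 mM DMSO stocks diluted in medium.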
(Cytopathic effects are the visible damage that an infection or toxin causes in cultured cells.)

Another series concerns Yellow fever virus. Briefly: Antiviral activity against Yellow fever virus infected in BHK-21 cells assessed as protection against virus induced cytopathogenicity after 3 to 4 days by MTT assay. The class given is functional, organism-based. The procedure, abridged: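 BHK cells were seeded at 5 × 10^4 per well and grown overnight to monolayers, then infected at m.o.i. 0.01 in serum-free medium. One hour later, MEM Earle's with 1% FCS (final) and serial compound dilutions were added. After 3–4 days at 37 °C, viability was read by MTT. EC50 is the concentration giving 50% protection from virus-induced cytopathogenicity.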

For series [2], the system named is Bovine viral diarrhea virus 1. As to the kind of experiment: Antiviral activity against Bovine viral diarrhea virus infected in MDBK cells assessed as protection against virus induced cytopathogenicity after 3 to 4 days by MTT assay. The class given is functional, organism-based. The procedure, abridged: (§1)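 Monolayers were grown overnight at 37 °C, 5% CO2: MDBK at 3×10^4 cells/well, BHK at 5×10^4 cells/well. Cells infected at m.o.i. 0.01. After 1 h, serial compound dilutions added in MEM with 1% FCS. Viability read by MTT after 3–4 days at 37 °C. EC50 is the concentration giving 50% protection from cytopathogenicity.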

Another series deals with Coxsackievirus B2. As to the kind of experiment: Antiviral activity against Coxsackie virus B2 infected in african green monkey Vero76 cells after 3 days by plaque reduction assay. The class given is functional, organism-based. As to conditions: Vero 76. The procedure, abridged: (§2)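 Vero 76 monolayers (2×10^5 cells/well, overnight) infected to give 50–100 PFU/well. Unadsorbed virus removed, then DMEM with 1% FCS, 0.75% methylcellulose and serial compound dilutions added. Incubated at 37 °C for 3 days (CVB-2, HSV-1) or 5 days (RSV). Fixed and stained with 50% ethanol/0.8% crystal violet in PBS; plaques counted.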

The test system of the next series is Poliovirus 1. Briefly: Antiviral activity against Poliovirus type 1 Sabin infected in african green monkey Vero76 cells after 2 days by plaque reduction assay. Conditions: Vero 76. The class given is functional, cell-based. For orientation: Plaque reduction counts the foci of infection that form in a cell layer.
The test system of series [3] is Respiratory syncytial virus. As to the kind of experiment: Antiviral activity against Respiratory syncytial virus infected in african green monkey Vero76 cells after 5 days by plaque reduction assay. As to conditions: Vero 76. It is filed as functional, organism-based. The method, boiled down:
as §2

Series [4] has as its system Vesicular stomatitis virus. As to the kind of experiment: Antiviral activity against Vesicular stomatitis virus infected in african green monkey Vero76 cells after 2 days by plaque reduction assay. The class given is functional, organism-based. As to conditions: Vero 76.
The test system of series [5] is Mammalian orthoreovirus 1. As to the kind of experiment: Antiviral activity against Reo virus type-1 infected in BHK-21 cells assessed as protection against virus induced cytopathogenicity after 3 to 4 days by MTT assay. The class given is functional, organism-based. The method, boiled down: as §1
In a further series the test system is Human alphaherpesvirus 1. Briefly: Antiviral activity against HSV1 infected in african green monkey Vero76 cells after 3 days by plaque reduction assay. It is filed as functional, organism-based. Conditions: Vero 76. The method, boiled down:
as §2

The test system of the next series is Vaccinia virus. Briefly: Antiviral activity against Vaccinia virus infected in african green monkey Vero76 cells after 3 days by plaque reduction assay. The class given is functional, organism-based. As to conditions: Orthopoxvirus vaccinia; Vero 76.
A short description of series [6]: Cytotoxicity against human MT4 cells assessed as reduction of cell viability after 96 hrs by MTT assay. The class given is cell-based. The method, boiled down: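 Exponentially growing, mock-infected MT-4 cells were seeded at 1×10^5 cells mL-1 in RPMI-1640 with 10% FCS and penicillin/streptomycin, with serial compound dilutions. Incubated 96 h at 37 °C, 5% CO2, then viability read by MTT. CC50 is the concentration reducing viability by 50%.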

Activity calls are given as the source filed them. The rule behind the calls is not given here.

The term EC50 denotes the concentration that produces a half-maximal response. In general, CC50 refers to the concentration at which the toxic effect on the cells reaches its halfway point. With `C=CCNC(=S)NN1C(=O)C2C3CC(C(C)C)C(C=C3C)C2C1=O` (configuration not stated), the EC50 in [1] was over 100 µM. For the same compound, the result (in the series with Yellow fever virus; in series [2]; in the series on Coxsackievirus B2; in the series on Poliovirus 1; in series [3]; in series [4]) was inactive. For the same compound, the result (in [5]; in the series with Human alphaherpesvirus 1; in the series on Vaccinia virus) was inactive. Also, the 50% cytotoxic concentration (CC50) at 96 h in [6] was over 100 µM.

Consider `CC1=CC2C(C(C)C)CC1C1C(=O)N(NC(=S)Nc3ccc(Cl)c(Cl)c3)C(=O)C21` (configuration not stated), for which the EC50 in series [1] was over 41 µM. The result (with Yellow fever virus; in series [2]; with Coxsackievirus B2; with Poliovirus 1; in series [3]; in series [4]) was inactive. The result (in [5]; with Human alphaherpesvirus 1; in the series on Vaccinia virus) was inactive. In addition, the CC50 at 96 h in series [6] amounted to 41 µM.

As for `CC1=CC2C(C(C)C)CC1C1C(=O)N(N3CCCCS/C3=N\c3ccc(Cl)cc3)C(=O)C21` (configuration not stated), the EC50 in series [1] is over 30 µM. The result (in the series on Yellow fever virus; in [2]; in the series on Coxsackievirus B2; in the series with Poliovirus 1; in [3]; in series [4]) was inactive. Further, the result (in series [5]; with Human alphaherpesvirus 1; in the series with Vaccinia virus) was inactive. Moreover, the CC50 at 96 h in series [6] was 30 µM.

For `CC(C)C12C=CC(C)(CC1)C1C(=O)N(N3CCCCS/C3=N\c3ccc(Cl)cc3)C(=O)C12` (configuration not stated), the EC50 in series [1] is over 32 µM. Also, the outcome (with Yellow fever virus; in series [2]; with Coxsackievirus B2; in the series with Poliovirus 1; in [3]; in series [4]) was inactive. The result (in series [5]; in the series on Human alphaherpesvirus 1; in the series on Vaccinia virus) was inactive. The CC50 at 96 h in series [6] was found to be 32 µM.

Take `CC1=CC2C(C(C)C)CC1C1C(=O)N(NC(=S)Nc3ccc(I)cc3)C(=O)C21` (configuration not stated): in series [1], the EC50 is over 45 µM. Further, the result (in the series on Yellow fever virus; in series [2]; in the series with Coxsackievirus B2; in the series on Poliovirus 1; in series [3]; in series [4]) was inactive. The result (in series [5]; in the series with Human alphaherpesvirus 1; in the series with Vaccinia virus) was inactive. Besides, the CC50 at 96 h in series [6] was found to be 45 µM.

On to `CC1=CC2C(C(C)C)CC1C1C(=O)N(N3CCCCS/C3=N\c3ccc(Cl)c(Cl)c3)C(=O)C21` (configuration not stated), for which the concentration for a half-maximal effect (EC50) in series [1] is over 100 µM. In addition, the result (in the series on Yellow fever virus; in series [2]; in the series with Coxsackievirus B2; with Poliovirus 1; in series [3]; in series [4]) was inactive. In addition, the outcome (in series [5]; with Human alphaherpesvirus 1; with Vaccinia virus) was inactive. Moreover, the half-maximal cytotoxic concentration (CC50) at 96 h in series [6] was 100 µM.

Turning to `CC(C)C12C=CC(C)(CC1)C1C(=O)N(NC(=S)Nc3ccc(I)cc3)C(=O)C12` (configuration not stated), the concentration for a half-maximal effect (EC50) in series [1] was over 100 µM. The result (in the series with Yellow fever virus; in [2]; in the series with Coxsackievirus B2; with Poliovirus 1; in series [3]; in [4]) was inactive. In addition, the result (in [5]; in the series on Human alphaherpesvirus 1; with Vaccinia virus) was inactive. Further, the 50% cytotoxic concentration (CC50) at 96 h in [6] is over 100 µM.

Turning to `CC(C)C12C=CC(C)(CC1)C1C(=O)N(N3CCCCS/C3=N\Cc3ccccc3)C(=O)C12` (configuration not stated), the EC50 in [1] was over 100 µM. The outcome (with Yellow fever virus; in series [2]; in the series with Coxsackievirus B2; in the series on Poliovirus 1; in [3]; in [4]) was inactive. For the same compound, the outcome (in series [5]; in the series on Human alphaherpesvirus 1; in the series with Vaccinia virus) was inactive. In [6], the cytotoxic concentration (CC50) at 96 h is over 100 µM.

For the compound `CC1=CC2C(C(C)C)CC1C1C(=O)N(N3CCCCS/C3=N\c3ccc(F)cc3)C(=O)C21` (configuration not stated), the EC50 in [1] is over 49 µM. For the same compound, the result (in the series on Yellow fever virus; in series [2]; in the series with Coxsackievirus B2; with Poliovirus 1; in series [3]; in series [4]) was inactive. Also, the result (in series [5]; in the series on Human alphaherpesvirus 1; in the series on Vaccinia virus) was inactive. In addition, in series [6], the CC50 at 96 h turned out to be 49 µM.

`C=CC/N=C1\SCCCCN1N1C(=O)C2C3CC(C(C)C)C(C=C3C)C2C1=O` (configuration not stated): in series [1], the EC50 is over 59 µM. In addition, the outcome (in the series on Yellow fever virus; in series [2]; with Coxsackievirus B2; with Poliovirus 1; in series [3]; in series [4]) was inactive. For the same compound, the result (in [5]; in the series with Human alphaherpesvirus 1; in the series on Vaccinia virus) was inactive. In addition, the CC50 at 96 h in series [6] was determined as 59 µM.

Take `CC(C)C12C=CC(C)(CC1)C1C(=O)N(NC(=S)Nc3ccc(Cl)c(Cl)c3)C(=O)C12` (configuration not stated): the EC50 in series [1] is over 59 µM. The outcome (with Yellow fever virus; in series [2]; with Coxsackievirus B2; with Poliovirus 1; in series [3]; in [4]) was inactive. Further, the result (in series [5]; in the series with Human alphaherpesvirus 1; in the series on Vaccinia virus) was inactive. In addition, the CC50 at 96 h in series [6] came to 59 µM.

`CC1=CC2C(C(C)C)CC1C1C(=O)N(N3CCCCS/C3=N\c3ccc(I)cc3)C(=O)C21` (configuration not stated): the half-maximal effective concentration (EC50) in series [1] was over 22 µM. Further, the result (in the series with Yellow fever virus; in [2]; with Coxsackievirus B2; with Poliovirus 1; in series [3]; in series [4]) was inactive. Moreover, the outcome (in series [5]; with Human alphaherpesvirus 1; in the series with Vaccinia virus) was inactive. The 50% cytotoxic concentration (CC50) at 96 h in series [6] is 22 µM.

The values above are taken from ChEMBL document CHEMBL1156068, “Synthesis, pharmacological and antiviral activity of 1,3-thiazepine derivatives” (Eur J Med Chem, 2009).
